Measurements taken from ChEMBL document CHEMBL2424551, “Synthesis, in vitro evaluation and molecular modelling of naphthalimide analogue as anticancer agents” (2013).

Columns and labels:
Format in all cases: functional
IGROV-1 = test: Growth inhibition of human IGROV1 cells at 10 uM after 48 hrs by SRB assay; settings: IGROV-1, 48 h, read-out: GI
Procedure, shortened: (§1)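 Cells grown in RPMI 1640 with 5% FBS and 2 mM L-glutamine, plated at 5000–40,000 cells/well by doubling time and preincubated 24 h (37 °C, 5% CO2); a time-zero plate is TCA-fixed. Single dose added, then 48 h incubation. Fixed with cold TCA, stained with 0.4% SRB, dye solubilized in 10 mM Tris base, absorbance at 515 nm; percent growth vs time-zero and untreated control.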

[1] = Cytotoxicity against human breast cancer cells after 48 hrs by SRB assay; settings: Cancer cell lines
Procedure, shortened: (§2)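 Five-concentration screen (10-fold or ½-log serial dilutions) on the 60-line panel. Cells grown in RPMI 1640 with 5% FBS and 2 mM L-glutamine, plated at 5000–40,000/well by doubling time, preincubated 24 h at 37 °C, 5% CO2, then exposed 48 h. Time-zero plates TCA-fixed. SRB stain, Tris-solubilized, A515. GI50, TGI and LC50 derived from Tz, C and Ti.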

K562 = test: Growth inhibition of human K562 cells at 10 uM after 48 hrs by SRB assay; settings: K562, 48 h, read-out: GI; procedure, shortened: as §1
T47D = test: Growth inhibition of human T47D cells at 10 uM after 48 hrs by SRB assay; settings: read-out: GI
Procedure, shortened: (§3)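 NCI 60-cell-line screen with a single 10 µM dose. Cells are grown in RPMI 1640 with 5% FBS and 2 mM L-glutamine, plated at 5000–40,000 cells/well according to doubling time, and preincubated 24 h at 37 °C, 5% CO2; time-zero plates are TCA-fixed at that point. Drug exposure is 48 h. Adherent cells are fixed with cold TCA, stained with 0.4% SRB in 1% acetic acid and read at 515 nm. Percent growth is calculated relative to time-zero and untreated controls and reported as GI%.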

[2] = Cytotoxicity against human melanoma cells after 48 hrs by SRB assay; settings: Melanoma cell; procedure, shortened: as §2
786-0 = test: Growth inhibition of human 786-0 cells at 10 uM after 48 hrs by SRB assay; settings: 786-0, 48 h, read-out: GI; procedure, shortened: as §1
SN12C = test: Growth inhibition of human SN12C cells at 10 uM after 48 hrs by SRB assay; settings: read-out: GI; procedure, shortened: as §3
CAKI-1 = test: Growth inhibition of human Caki1 cells at 10 uM after 48 hrs by SRB assay; settings: CAKI-1, 48 h, read-out: GI; procedure, shortened: as §1
[3] = Cytotoxicity against human colon cancer cells after 48 hrs by SRB assay; settings: Cancer cell lines; procedure, shortened: as §2
[4] = Cytotoxicity against human non-small cell lung cancer cells after 48 hrs by SRB assay; settings: Cancer cell lines; procedure, shortened: as §2
SK-MEL-5 = test: Growth inhibition of human SK-MEL-5 cells at 10 uM after 48 hrs by SRB assay; settings: SK-MEL-5, 48 h, read-out: GI; procedure, shortened: as §1
[5] = Cytotoxicity against human leukemia cells after 48 hrs by SRB assay; settings: Leukemia cell; procedure, shortened: as §2
[6] = Cytotoxicity against human renal cancer cells after 48 hrs by SRB assay; settings: Cancer cell lines; procedure, shortened: as §2
HOP-92 = test: Growth inhibition of human HOP92 cells at 10 uM after 48 hrs by SRB assay; settings: HOP-92, 48 h, read-out: GI; procedure, shortened: as §1
[7] = Cytotoxicity against human CNS cancer cells after 48 hrs by SRB assay; settings: Cancer cell lines; procedure, shortened: as §2
[8] = Cytotoxicity against human ovarian cancer cells after 48 hrs by SRB assay; settings: Cancer cell lines; procedure, shortened: as §2
MCF7 = test: Growth inhibition of human MCF7 cells at 10 uM after 48 hrs by SRB assay; settings: MCF7, 48 h, read-out: GI; procedure, shortened: as §1
TK-10 = test: Growth inhibition of human TK10 cells at 10 uM after 48 hrs by SRB assay; settings: TK-10, 48 h, read-out: GI; procedure, shortened: as §3
DU-145 = test: Growth inhibition of human DU145 cells at 10 uM after 48 hrs by SRB assay; settings: DU-145, 48 h, read-out: GI; procedure, shortened: as §1
SW-620 = test: Growth inhibition of human SW620 cells at 10 uM after 48 hrs by SRB assay; settings: SW-620, 48 h, read-out: GI; procedure, shortened: as §3
SNB-75 = test: Growth inhibition of human SNB75 cells at 10 uM after 48 hrs by SRB assay; settings: SNB-75, 48 h, read-out: GI; procedure, shortened: as §3
COLO 205 = test: Growth inhibition of human COLO205 cells at 10 uM after 48 hrs by SRB assay; settings: COLO 205, 48 h, read-out: GI; procedure, shortened: as §1
[9] = Cytotoxicity against human prostate cancer cells after 48 hrs by SRB assay; settings: Cancer cell lines; procedure, shortened: as §2
SK-MEL-28 = test: Growth inhibition of human SK-MEL-28 cells at 10 uM after 48 hrs by SRB assay; settings: SK-MEL-28, 48 h, read-out: GI; procedure, shortened: as §1
Malme-3M = test: Growth inhibition of human MALME-3M cells at 10 uM after 48 hrs by SRB assay; settings: read-out: GI; procedure, shortened: as §1
NCI-H23 = test: Growth inhibition of human NCI-H23 cells at 10 uM after 48 hrs by SRB assay; settings: NCI-H23, 48 h, read-out: GI; procedure, shortened: as §1
HOP-62 = test: Growth inhibition of human HOP62 cells at 10 uM after 48 hrs by SRB assay; settings: HOP-62, 48 h, read-out: GI; procedure, shortened: as §1
RXF 393 = test: Growth inhibition of human RXF393 cells at 10 uM after 48 hrs by SRB assay; settings: RXF 393, 48 h, read-out: GI; procedure, shortened: as §1
MDA-MB-231 = test: Growth inhibition of human MDA-MB-231 cells at 10 uM after 48 hrs by SRB assay; settings: MDA-MB-231, 48 h, read-out: GI; procedure, shortened: as §1
A549 = test: Growth inhibition of human A549 cells at 10 uM after 48 hrs by SRB assay; settings: A549, 48 h, read-out: GI; procedure, shortened: as §1
SNB-19 = test: Growth inhibition of human SNB19 cells at 10 uM after 48 hrs by SRB assay; settings: SNB-19, 48 h, read-out: GI; procedure, shortened: as §3
HCT-15 = test: Growth inhibition of human HCT15 cells at 10 uM after 48 hrs by SRB assay; settings: HCT-15, 48 h, read-out: GI; procedure, shortened: as §1
MDA-MB-468 = test: Growth inhibition of human MDA-MB-468 cells at 10 uM after 48 hrs by SRB assay; settings: MDA-MB-468, 48 h, read-out: GI; procedure, shortened: as §1
[10] = Growth inhibition of human EKVX cells at 10 uM after 48 hrs by SRB assay; settings: read-out: GI; procedure, shortened: as §1
[11] = read-out: LC50 (the source's name)

## Nc1ccc(Sc2ccc3c4c2cccc4c(=O)n2c4ccccc4nc32)cc1
IGROV-1
  inhibition of growth at 10 µM: 65.5%
[1]
  GI50: 5.2 µM
  TGI: 46 µM
[1]; [11]
  CC50: > 100 µM
K562
  inhibition of growth at 10 µM: 39.7%
T47D
  inhibition of growth at 10 µM: 60.4%
[2]
  GI50: 6.93 µM
  LC50: 83.9 µM
  TGI: 35.1 µM
786-0
  inhibition of growth at 10 µM: 62.7%
SN12C
  inhibition of growth at 10 µM: 80.8%
CAKI-1
  inhibition of growth at 10 µM: 94.1%
[3]
  GI50: 6.58 µM
  TGI: 60.8 µM
[3]; [11]
  CC50: 98.8 µM
[4]
  GI50: 3.94 µM
  TGI: 32.5 µM
SK-MEL-5
  inhibition of growth at 10 µM: 60.6%
[5]
  GI50: 2.9 µM
  TGI: 44.5 µM
[5]; [11]
  CC50: > 100 µM
[6]
  GI50: 3.3 µM
  TGI: 15.4 µM
[6]; [11]
  CC50: 88.9 µM
HOP-92
  inhibition of growth at 10 µM: 71.3%
[7]
  GI50: 4.09 µM
  TGI: 45.4 µM
[7]; [11]
  CC50: 94 µM
[8]
  GI50: 6.97 µM
  TGI: 37.4 µM
[8]; [11]
  CC50: 97.9 µM
MCF7
  inhibition of growth at 10 µM: 76.4%
TK-10
  inhibition of growth at 10 µM: 21.4%
DU-145
  inhibition of growth at 10 µM: 60.7%
SW-620
  inhibition of growth at 10 µM: 53.8%
SNB-75
  inhibition of growth at 10 µM: 56.3%
COLO 205
  inhibition of growth at 10 µM: 49.2%
[9]
  GI50: 3.23 µM
  TGI: 17.9 µM
SK-MEL-28
  inhibition of growth at 10 µM: 26.3%
Malme-3M
  inhibition of growth at 10 µM: 66%
NCI-H23
  inhibition of growth at 10 µM: 62.5%
HOP-62
  inhibition of growth at 10 µM: 48.8%
RXF 393
  inhibition of growth at 10 µM: 27.4%
MDA-MB-231
  inhibition of growth at 10 µM: 45.6%
A549
  inhibition of growth at 10 µM: 79.4%
SNB-19
  inhibition of growth at 10 µM: 53.7%
HCT-15
  inhibition of growth at 10 µM: 59.5%
MDA-MB-468
  inhibition of growth at 10 µM: 56.5%

## O=c1c2cccc3c(N4CCCC4)ccc(c32)c2nc3ccccc3n12
IGROV-1
  inhibition of growth at 10 µM: 42.9%
K562
  inhibition of growth at 10 µM: 24%
T47D
  inhibition of growth at 10 µM: 27.9%
786-0
  inhibition of growth at 10 µM: < 20%
SN12C
  inhibition of growth at 10 µM: 35.2%
CAKI-1
  inhibition of growth at 10 µM: 48.7%
SK-MEL-5
  inhibition of growth at 10 µM: 35.5%
HOP-92
  inhibition of growth at 10 µM: 59.3%
[10]
  inhibition of growth at 10 µM: 24.1%
MCF7
  inhibition of growth at 10 µM: 50%
TK-10
  inhibition of growth at 10 µM: < 20%
DU-145
  inhibition of growth at 10 µM: 21.9%
SW-620
  inhibition of growth at 10 µM: 40.5%
SNB-75
  inhibition of growth at 10 µM: 27%
COLO 205
  inhibition of growth at 10 µM: 36.4%
SK-MEL-28
  inhibition of growth at 10 µM: < 20%
Malme-3M
  inhibition of growth at 10 µM: 29.6%
NCI-H23
  inhibition of growth at 10 µM: 31.8%
HOP-62
  inhibition of growth at 10 µM: 33.9%
RXF 393
  inhibition of growth at 10 µM: < 20%
MDA-MB-231
  inhibition of growth at 10 µM: 22.9%
A549
  inhibition of growth at 10 µM: 67.4%
SNB-19
  inhibition of growth at 10 µM: 24%
HCT-15
  inhibition of growth at 10 µM: 21.4%
MDA-MB-468
  inhibition of growth at 10 µM: < 20%
